Here are results for 14 compounds from ChEMBL document CHEMBL3397031, “Synthesis and structure-activity relationships of pyridinyl-1H-1,2,3-triazolyldihydroisoxazoles as potent inhibitors of tubulin polymerization” (Eur J Med Chem, 2015).

Assay [1] has as its system HeLa. The assay is described as follows: Cytotoxicity against human HeLa cells after 48 hrs by MTT assay. It is filed as functional, cell-based. The method in brief:
(§1)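 A549, HeLa and MCF7 cells were grown in DMEM with 10% FBS, and DU145 in MEM with non-essential amino acids, pyruvate, insulin and 10% FBS. Cells were plated 24 h before dosing, then exposed continuously for 48 h at 1, 10, 25 and 100 µM in triplicate wells. MTT was added for 60 min, dissolved in DMSO and read at 560 nm. IC50 was taken from dose-response curves against control, as mean ± SD of three independent experiments.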
(Tetrazolium assays rely on reduction of a dye to a coloured formazan, in cell work by metabolically active cells.)

In assay [2] the test system is MCF7. The assay is described as follows: Cytotoxicity against human MCF7 cells after 48 hrs by MTT assay. It is filed as functional, cell-based. The note with it: MCF7, 48 h. Summed up: as §1
Assay [3] relates to DU-145. The assay is described as follows: Cytotoxicity against human DU145 cells after 48 hrs by MTT assay. It is filed as functional, cell-based. To be noted: DU-145, 48 h. The method in brief: as §1
Assay [4] relates to A549. The assay can be described thus: Cytotoxicity against human A549 cells after 48 hrs by MTT assay. The note with it: A549, 48 h. It is filed as functional, cell-based. Summed up:
as §1

Assay [5] has as its target Tubulin (Bos taurus) (UniProt Q6B856+Q862L2+Q862F3). To be noted: at 10 µM.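 Note: polymerization of tubulin from bovine brain, tracked by a fluorescence readout over 1 h, reported as percent inhibition of assembly.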

The structures appear in SMILES notation.

Broadly, the IC50 is the point on the concentration scale where inhibition reaches its midpoint. A higher IC50 goes with lower potency. The inhibition is how much of the control response was suppressed. Read a low inhibition as a response near the control. `COc1cc(C2=NOC(COCc3cn(Cc4cc(C)cnc4N4CCSCC4)nn3)C2)cc(OC)c1OC` (centres undefined): the IC50 in assay [1] stood at 41 µM; in assay [2], 45.1 µM; in assay [3], 29.4 µM; in assay [4], 45.6 µM. Also, the inhibition in assay [5] is 38%.

For `COc1cc(COCc2cn(Cc3cc(C)cnc3N3CCOCC3)nn2)cc(OC)c1OC`, the IC50 was determined as 35.6 µM in assay [1], 48.5 µM in assay [2], 66.7 µM in assay [3] and 64.9 µM in assay [4]. In assay [5], this compound displayed an inhibition of 45%.

For `COc1cc(C2=NOC(COCc3cn(Cc4cc(C)cnc4Cl)nn3)C2)cc(OC)c1OC` (centres undefined), the IC50 stood at 50.5 µM in assay [1], 85.5 µM in assay [2], 58.9 µM in assay [3] and 37.7 µM in assay [4]. Besides, the inhibition in assay [5] is 53%.

Take `COc1cc(COCc2cn(Cc3cc(-c4ccc(C)cc4)cnc3N3CCSCC3)nn2)cc(OC)c1OC`: the concentration for half-maximal inhibition (IC50) came to 352 µM in assay [1], 67.8 µM in assay [2], 41.9 µM in assay [3] and 33.9 µM in assay [4]. This compound also showed an inhibition in assay [5] of 21%.

For the compound `COc1cc(COCc2cn(Cc3cc(-c4ccc(C)cc4)cnc3Cl)nn2)cc(OC)c1OC`, the IC50 stood at 28.6 µM in assay [1], 146 µM in assay [2], 37 µM in assay [3] and 150 µM in assay [4]. The inhibition in assay [5] is 35%.

With `COc1cc(COCc2cn(Cc3cc(-c4ccc(C)cc4)cnc3N3CCOCC3)nn2)cc(OC)c1OC`, the IC50 in assay [1] amounted to 35.8 µM; in assay [2], 51.7 µM; in assay [3] it was 34.8 µM; in assay [4], 38.5 µM. The compound further yielded an inhibition in assay [5] of 48%.

On to `COc1cc(-c2cc(COCc3cn(Cc4cc(C)cnc4Cl)nn3)on2)cc(OC)c1OC`, for which the IC50 was determined as 57.7 µM in assay [1], 194 µM in assay [2], 39.8 µM in assay [3] and 256 µM in assay [4]. In addition, the inhibition in assay [5] came out at 22%.

In the case of `COc1cc(C2=NOC(COCc3cn(Cc4cc(-c5ccccc5)cnc4N4CCSCC4)nn3)C2)cc(OC)c1OC` (centres undefined), the IC50 in assay [1] worked out at 29.2 µM; in assay [2] it was 45 µM; in assay [3], 34.5 µM; in assay [4], 31.5 µM. Also, the inhibition in assay [5] came to 50%.

As for `COc1cc(-c2cc(COCc3cn(Cc4cc(-c5ccc(C)cc5)cnc4N4CCSCC4)nn3)on2)cc(OC)c1OC`, the IC50 in assay [1] came to 52.6 µM; in assay [2] it was 64.8 µM; in assay [3], 94.3 µM; in assay [4], 61 µM. In assay [5], this compound showed an inhibition of 15%.

Turning to `COc1cc(COCc2cn(Cc3cc(C)cnc3Cl)nn2)cc(OC)c1OC`, the IC50 in assay [1] was found to be 264 µM; in assay [2] it was 67.4 µM; in assay [3] it was 34.8 µM; in assay [4], 41.9 µM. In assay [5], this compound registered an inhibition of 24%.

Consider `COc1cc(-c2cc(COCc3cn(Cc4cc(C)cnc4N4CCOCC4)nn3)on2)cc(OC)c1OC`, for which the IC50 in assay [1] was 128 µM; in assay [2] it was 195 µM; in assay [3], 54.7 µM; in assay [4], 39.5 µM. The inhibition in assay [5] is 19%.

In the case of `COc1cc(COCc2cn(Cc3cc(C)cnc3N3CCSCC3)nn2)cc(OC)c1OC`, the IC50 was found to be 61.8 µM in assay [1], 82.1 µM in assay [2], 48.6 µM in assay [3] and 71.5 µM in assay [4]. The compound also displayed an inhibition in assay [5] of 27%.

`COc1cc(-c2cc(COCc3cn(Cc4cc(-c5ccccc5)cnc4N4CCOCC4)nn3)on2)cc(OC)c1OC`: the IC50 in assay [1] was 39.4 µM; in assay [2] it was 63.4 µM; in assay [3], 54 µM; in assay [4], 39.2 µM. For the same compound, the inhibition in assay [5] was found to be 27%.

On to `COc1cc2c(c(OC)c1OC)-c1ccc(OC)c(=O)cc1[C@@H](NC(C)=O)CC2` [COLCHICINE], for which the IC50 in assay [1] was 0.54 µM; in assay [2] it was 0.07 µM; in assay [3], 0.69 µM; in assay [4], 0.12 µM.
